Calls of active or inactive are those of the source. No cut-off for these calls is given here.

Results on one compound are retold here after ChEMBL document CHEMBL4138195, “Discovery of novel propargylamine-modified 4-aminoalkyl imidazole substituted pyrimidinylthiourea derivatives as multifunctional agents for the treatment of Alzheimer's disease” (Eur J Med Chem, 2018).

Data set [1] deals with Butyrylcholinesterase (Rattus norvegicus) (UniProt Q9JKC1). Description: Inhibition of BuChE in rat serum at 40 uM using butyrylthiocholine iodide as substrate after 20 mins by Ellman's method.
Sequence of Butyrylcholinesterase (Rattus norvegicus) (Q9JKC1 as listed by the source): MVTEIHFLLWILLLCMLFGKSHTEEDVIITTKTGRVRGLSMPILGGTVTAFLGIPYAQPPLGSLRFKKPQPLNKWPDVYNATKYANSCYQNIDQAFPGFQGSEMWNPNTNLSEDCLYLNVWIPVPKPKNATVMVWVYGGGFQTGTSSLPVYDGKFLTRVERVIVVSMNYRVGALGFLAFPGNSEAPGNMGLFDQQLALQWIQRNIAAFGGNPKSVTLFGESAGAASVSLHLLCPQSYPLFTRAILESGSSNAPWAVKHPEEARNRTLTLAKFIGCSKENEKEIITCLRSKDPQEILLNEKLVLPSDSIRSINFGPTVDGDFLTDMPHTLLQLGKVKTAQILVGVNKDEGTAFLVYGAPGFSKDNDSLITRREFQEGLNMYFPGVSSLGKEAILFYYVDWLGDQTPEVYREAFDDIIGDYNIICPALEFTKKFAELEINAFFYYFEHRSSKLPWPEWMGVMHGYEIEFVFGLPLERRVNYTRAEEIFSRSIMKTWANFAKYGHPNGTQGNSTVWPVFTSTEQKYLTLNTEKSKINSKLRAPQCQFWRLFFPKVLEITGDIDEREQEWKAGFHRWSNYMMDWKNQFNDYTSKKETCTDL
In data set [2] the target is T1, Amine oxidase [flavin-containing] A (Homo sapiens, UniProt P21397).
T1 sequence (P21397 whole entry): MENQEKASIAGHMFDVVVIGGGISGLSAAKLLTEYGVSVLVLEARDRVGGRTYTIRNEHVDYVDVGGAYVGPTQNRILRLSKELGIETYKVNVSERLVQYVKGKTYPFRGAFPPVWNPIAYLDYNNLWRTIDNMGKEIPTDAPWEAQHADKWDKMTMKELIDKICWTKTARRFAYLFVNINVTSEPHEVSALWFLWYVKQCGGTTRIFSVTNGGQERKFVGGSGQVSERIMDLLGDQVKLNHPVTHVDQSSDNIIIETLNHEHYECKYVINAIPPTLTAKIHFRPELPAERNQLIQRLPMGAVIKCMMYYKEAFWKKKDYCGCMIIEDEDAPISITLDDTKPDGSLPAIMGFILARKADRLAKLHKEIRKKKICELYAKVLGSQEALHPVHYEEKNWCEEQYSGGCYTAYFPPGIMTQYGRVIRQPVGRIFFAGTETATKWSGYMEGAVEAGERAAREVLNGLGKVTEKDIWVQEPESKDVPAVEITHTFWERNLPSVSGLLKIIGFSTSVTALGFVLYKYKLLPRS
Nature of the data set: Inhibition of recombinant human MAOA using p-tyramine as substrate preincubated for 15 mins followed by substrate addition measured after 15 mins by Amplex red reagent based fluorescence assay.

For the next data set, the species on record is Homo sapiens. Description: Selectivity index, ratio of IC50 for recombinant human MAOA to IC50 for recombinant human MAOB. The procedure, abridged:
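Recombinant human MAO-A (12.5 µg/mL) or MAO-B (75 µg/mL) preincubated 15 min at 37 °C with compound (diluted from 10 mM DMSO stock in 50 mM KH2PO4, pH 7.4). Amplex Red working solution added: 2 mM p-tyramine (MAO-A) or benzylamine (MAO-B), 2 U/mL HRP. After 15 min at 37 °C, fluorescence read (ex 545/em 590), background from enzyme-free wells subtracted.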

Data set [3] is described as follows: Antioxidant activity assessed as trolox equivalent of AAPH radical scavenging activity preincubated for 10 mins followed by AAPH addition measured every 2 mins for 180 mins by ORAC-FL assay. The format is functional. The procedure, abridged:
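Compound at 20 µM (diluted from 10 mM DMSO stock in 75 mM phosphate, pH 7.4) with fluorescein (0.117 µM diluted) for 10 min at 37 °C, then AAPH (40 mM solution) added. Fluorescence (ex 485/em 535) read every 2 min for 180 min. […] Triplicate wells, ≥3 runs.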

Data set [4] is described as follows: Metal chelating activity assessed as compound-Cu2+ complex formation at 40 uM in presence of CuCl2 after 30 mins by UV-visible spectrophotometric analysis. In short, it runs like this:
(§1)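 UV–vis spectra (200–500 nm) of compound at 40 µM final, alone or with CuCl2, FeSO4, FeCl3 or ZnCl2 (20 µM final), after 30 min in 20 mM HEPES, 150 mM NaCl, pH 7.4, at room temperature.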

Data set [5] in a line: Metal chelating activity assessed as compound-Fe2+ complex formation at 40 uM in presence of FeSO4 after 30 mins by UV-visible spectrophotometric analysis. In short, it runs like this:
as §1

A short description of data set [6]: Metal chelating activity assessed as compound-Zn2+ complex formation at 40 uM in presence of ZnCl2 after 30 mins by UV-visible spectrophotometric analysis. In short, it runs like this: as §1
The nature of data set [7]: Inhibition of Cu2+-mediated amyloid beta (1 to 42) (unknown origin) aggregation at 50 uM after 24 hrs by dot blot assay. In short, it runs like this:
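Aβ1-42 (2000 µM stock in 1% ammonium hydroxide) diluted in […], pH 6.6. Peptide 25 µM ± Cu(II) 25 µM ± compound 50 µM, incubated 37 °C for 24 h. Samples spotted on nitrocellulose, blocked in 5% milk, probed overnight at 4 °C with A11 (oligomers) or 6E10 (total Aβ), HRP secondary, densitometry. N = 4, mean ± SEM; EGCG control.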

The nature of data set [8]: Inhibition of Cu2+-induced amyloid beta (1 to 42 residues) (unknown origin) aggregation assessed as reduction in amyloid beta fibril load at 50 uM after 24 hrs by phosphotungstic acid staining-based transmission electron microscopic method. The procedure, abridged:
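Aβ1-42 (25 µM) ± CuCl2 (25 µM) ± compound (50 µM) in HEPES/NaCl pH 6.6, incubated 24 h at 37 °C. Aliquots placed on carbon-coated copper grids for 30 min, stained 20 s with 2% phosphotungstic acid, imaged by TEM. Clioquinol as comparator.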

Data set [9] deals with Cortical neurone. Description: Cytotoxicity against E17 Sprague-Dawley rat primary cortical neurons at 10 to 30 uM after 24 hrs by MTT assay. The format is cell-based. On the technique in general: Formazan colour is commonly taken as a measure of viable cells.
Data set [10] relates to Cortical neurone. Description: Cytotoxicity against E17 Sprague-Dawley rat primary cortical neurons at 100 uM after 24 hrs by MTT assay relative to donepezil. The format is cell-based. The procedure, abridged: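 Primary cortical neurons from E17 SD rat embryos, trypsin-dissociated and cultured 9 days in neurobasal/B27 on poly-L-lysine (3×10^4 cells/well). Treated at 10, 30 and 100 µM for 24 h, with donepezil as reference. MTT (5 mg/mL, 10 µL) for 4 h at 37 °C, absorbance 490 nm, viability as % of vehicle-treated cells; mean ± SEM.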

The nature of data set [11]: Inhibition of Cu2+-mediated amyloid beta (1 to 42) peptide-induced cytotoxicity in E17 Sprague-Dawley rat primary cortical neurons assessed as neuroprotective activity by measuring increase in cell viability at 1 uM after 24 hrs by MTT assay. The procedure, abridged: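 Rat E17 primary cortical neurons after 9 days in culture. Aβ1-42 samples, prepared as for the dot blot (± Cu2+, ± compound), added to the cultures at 1 µM for 24 h. Viability by MTT, normalized to the vehicle group. EGCG and clioquinol as positive controls.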

The subject of data set [12] is Mus musculus. Description: Reversal of scopolamine-induced dementia in ICR mouse assessed as decrease in escape latency time at 30 mg/kg, po administered 40 mins prior to scopolamine-challenge by water maze test. It is filed as functional, organism-based. In short, it runs like this: (§2)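 Test compound as HCl salt, 30 mg/kg intragastric, given 40 min before scopolamine (4.5 mg/kg i.p.), which was given 20 min before the water maze. Escape latency and errors (entries into no-exit paths) recorded; mean ± SEM.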

Data set [13] has as its system Mus musculus. Description: Reversal of scopolamine-induced dementia in ICR mouse assessed as decrease in frequent error incidences at 30 mg/kg, po administered 40 mins prior to scopolamine-challenge by water maze test. It is filed as functional, organism-based. In short, it runs like this:
as §2

A further data set is described as follows: in vitro. Particulars: PAMPA. For orientation: PAMPA measures passive passage across an artificial lipid membrane.
Data set [14] is described as follows: Inhibition of Cu2+-mediated amyloid beta (1 to 42) (unknown origin) aggregation at 50 uM after 24 hrs by dot blot assay.

Regarding `C#CCN(C)Cc1cn(-c2cc(NC(=S)NCC)ncn2)cn1`, the inhibition (as a rule, the percentage by which the read-out fell short of the control) in data set [1] is 12.6%. Besides, in data set [2], the IC50 (in general, the midpoint of a concentration-inhibition curve) was above 50 µM. For the same compound, the Ratio IC50 in the data set listed under Homo sapiens is above 35. Besides, the Activity (umolequiv/umol) in data set [3] turned out to be 1.13. For the same compound, the result (in data set [4]; in data set [11]; with Mus musculus [12]; in the data set on Mus musculus [13]) was Active. Further, the result in data set [5] and in data set [6] was inactive. Further, the inhibition entry in data set [7], in data set [8] and in data set [14] was “Active” in each case. Further, the Activity entry in the data set with Cortical neurone [9] and with Cortical neurone [10] was “Non-Toxic” each time. In addition, the Papp – broadly, the rate of passage across a membrane or cell layer, normalised by area and donor concentration – at 12 h, 100 ug/ml in the data set “in vitro” was found to be 3.16 ×10⁻⁶ cm/s.
